Test results published in ChEMBL document CHEMBL1125135, “Synthesis and central nervous system actions of thyrotropin-releasing hormone analogues containing a dihydroorotic acid moiety” (J Med Chem, 1990).
Active and inactive are the calls of the source. No cut-off for these calls is given here.

Legend:
Rattus norvegicus [1] = assay: The thyrotropin (TSH) releasing activity was measured as serum TSH at 0.03125 ug/rat dose (i.v.); type: functional, organism-based
How it was run: (§1)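 TSH release test in rats run as in the authors' earlier paper. Peptide given iv as μg/rat doses, 4–7 rats per group with a control group. Serum TSH reported in μg/100 mL as mean ± SE. Potency ratio versus TRH from parallel-line analysis of dose-response curves. Groups compared with control by two-tailed Student's t test.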

Rattus norvegicus [2] = assay: The thyrotropin (TSH) releasing activity was measured as serum TSH at 0.125 ug/rat dose (i.v.); type: functional, organism-based; how it was run: as §1
Rattus norvegicus [3] = assay: The thyrotropin (TSH) releasing activity was measured as serum TSH at 0.5 ug/rat dose (i.v.); type: functional, organism-based; how it was run: as §1
[4] = Evaluated for the potency ratio from the dose-response curve of TRH and compound by the parallel line assay method.; type: functional; how it was run: as §1
Mus musculus [5] = assay: (§2) Effect on reserpine-induced hypothermia (antagonist activity) in mice by intraperitoneal (ip) administration relative to TRH; type: functional, organism-based
How it was run: (§3)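 Mouse CNS tests followed methods from the authors' earlier paper. The potency ratio versus TRH comes from dose-response data for the test compound and TRH using the parallel line assay method.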

Mus musculus [6] = assay: Toxicity and mortality indicates the number of dead animals / number of animals used at dose of 500 mg/kg by administering intravenously (iv) in 3 mice.; type: organism-based; design: dose 500 mg/kg, route intravenous; conditions: in vivo
How it was run: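 Acute toxicity in male Std/ddY mice (26-28 g), three to 10 per group. Compound dissolved in physiological saline and given as a single iv dose of 500 mg/kg. Animals observed for 1 week at 23-24 °C. Mortality recorded as dead/used.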

Mus musculus [7] = assay: (§4) Effect on pentobarbitol anesthesia (antagonist activity) in mice by intravenous (iv) administration relative to TRH; type: functional, organism-based; how it was run: as §3
Mus musculus [8] = assay: Evaluated for the effect on spontaneous locomotor activity in mice by intraperitoneal (ip) administration relative to TRH
Mus musculus [9] = assay: as above; remark: listed apart in the source
Mus musculus [10] = assay: as §4; type: functional
How it was run: (§5)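 Mouse CNS assay run by the method of an earlier report. Potency ratio to TRH derived from dose-response data by parallel line assay.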

Mus musculus [11] = assay: as §2; type: functional; how it was run: as §5

Row | Structure (SMILES) | Activity (Mus musculus [5]) | Mortality (Mus musculus [6]) | Activity (Mus musculus [7]) | Activity (Mus musculus [8]) | further results
1 | NC(=O)[C@@H]1CCCN1C(=O)[C@H](Cc1c[nH]cn1)NC(=O)[C@@H]1CCC(=O)N1 | – | – | – | – | Serum TSH (Rattus norvegicus [1]): 59.1 µg 100ml-1; Serum TSH (Rattus norvegicus [2]): 115 µg 100ml-1; Serum TSH (Rattus norvegicus [3]): 351 µg 100ml-1; Ratio [4]: 1
2 | CCCCN1C(=O)CC(C(=O)N[C@@H](Cc2c[nH]cn2)C(=O)N2CCC[C@H]2C(N)=O)N(C)C1=O (stereo not given in full) | inactive | 0 | inactive | inactive | –
3 | CCC[C@H](NC(=O)[C@@H]1CC(=O)N(C)C(=O)N1)C(=O)N1CCC[C@@H]1C(N)=O | inactive | 0 | inactive | inactive | –
4 | CCCN1C(=O)C[C@@H](C(=O)N[C@@H](Cc2c[nH]cn2)C(=O)N2CCC[C@H]2C(N)=O)NC1=O [listing 1 of 2 here] | – | – | – | – | Activity (Mus musculus [9]): 0.7
5 | CN1C(=O)C[C@@H](C(=O)N[C@H](Cc2c[nH]cn2)C(=O)O)NC1=O | inactive | 0 | inactive | inactive | –
6 | CN1C(=O)C[C@@H](C(=O)N[C@H](Cc2c[nH]cn2)C(=O)OCc2ccccc2)NC1=O | inactive | 0 | inactive | inactive | –
7 | NC(=O)[C@@H]1CCCN1C(=O)[C@H](Cc1c[nH]cn1)NC(=O)[C@@H]1CC(=O)N(Cc2ccccc2)C(=O)N1 [listing 1 of 2 here] | – | – | – | – | Activity (Mus musculus [9]): 2.3; Activity (Mus musculus [10]): 1.4; Activity (Mus musculus [11]): 6.8
8 | C=CCN1C(=O)C[C@@H](C(=O)N[C@@H](Cc2c[nH]cn2)C(=O)N2CCC[C@H]2C(N)=O)NC1=O [listing 1 of 2 here] | – | 1 | – | – | –
9 | CN1C(=O)NC(=O)C[C@H]1C(=O)N[C@H](Cc1c[nH]cn1)C(=O)N1CCC[C@@H]1C(N)=O | inactive | – | inactive | inactive | –
10 | CN1C(=O)C[C@@H](C(=O)N[C@@H](Cc2c[nH]cn2)C(=O)N2CCC[C@@H]2C(N)=O)NC1=O | inactive | 0 | inactive | inactive | –
11 | NC(=O)[C@@H]1CCCN1C(=O)[C@H](Cc1c[nH]cn1)NC(=O)[C@@H]1CC(=O)N(CC(=O)O)C(=O)N1 | – | 0 | – | inactive | Activity (Mus musculus [10]): 0.1; Activity (Mus musculus [11]): 0.1
12 | CN1C(=O)C[C@@H](C(=O)N[C@H](Cc2c[nH]cn2)C(=O)N2CCC[C@H]2C(N)=O)NC1=O | inactive | 0 | inactive | inactive | –
13 | NC(=O)[C@@H]1CCCN1C(=O)[C@H](Cc1c[nH]cn1)NC(=O)[C@@H]1CC(=O)N(CCF)C(=O)N1 [listing 1 of 2 here] | – | 1 | – | – | –
14 | CN1C(=O)C[C@@H](C(=O)N[C@H](Cc2c[nH]cn2)C(=O)N2CCC[C@@H]2C(=O)O)NC1=O | inactive | 0 | inactive | inactive | –
15 | CN(C)C(=O)[C@H]1CCCN1C(=O)[C@@H](Cc1c[nH]cn1)NC(=O)[C@@H]1CC(=O)N(C)C(=O)N1 | inactive | 0 | inactive | inactive | –
16 | CCCCCCCCCCCCCCCCCCN1C(=O)C[C@@H](C(=O)N[C@H](Cc2c[nH]cn2)C(=O)N2CCC[C@@H]2C(N)=O)NC1=O | inactive | – | inactive | inactive | –
17 | CC(C)N1C(=O)C[C@@H](C(=O)N[C@@H](Cc2c[nH]cn2)C(=O)N2CCC[C@H]2C(N)=O)NC1=O [listing 1 of 2 here] | – | 0 | – | – | –
18 | Cn1c(=O)cc(C(=O)N[C@@H](Cc2c[nH]cn2)C(=O)N2CCC[C@@H]2C(N)=O)[nH]c1=O | inactive | 0 | – | inactive | Activity (Mus musculus [10]): 0.4
19 | NCCN1C(=O)CC(C(=O)N[C@@H](Cc2c[nH]cn2)C(=O)N2CCC[C@H]2C(N)=O)NC1=O (mixture of isomers) | inactive | 0 | inactive | inactive | –

Row | Structure (SMILES) | Activity (Mus musculus [5]) | Mortality (Mus musculus [6]) | Activity (Mus musculus [7]) | Activity (Mus musculus [8]) | further results
20 | CCCCN1C(=O)C[C@@H](C(=O)N[C@@H](Cc2c[nH]cn2)C(=O)N2CCC[C@H]2C(N)=O)NC1=O [listing 1 of 2 here] | – | – | – | – | Activity (Mus musculus [9]): 1.2; Activity (Mus musculus [10]): 0.8; Activity (Mus musculus [11]): 1.8
21 | NC(=O)[C@@H]1CCCN1C(=O)[C@H](Cc1c[nH]cn1)NC(=O)[C@@H]1CC(=O)N(CCF)C(=O)N1 [listing 2 of 2 here] | – | – | – | – | Activity (Mus musculus [9]): 0.9; Activity (Mus musculus [10]): 1.2; Activity (Mus musculus [11]): 4.1
22 | CCCCN1C(=O)C[C@@H](C(=O)N[C@@H](Cc2c[nH]cn2)C(=O)N2CCC[C@H]2C(N)=O)NC1=O [listing 2 of 2 here] | – | 1 | – | – | –
23 | NC(=O)[C@@H]1CCCN1C(=O)[C@H](Cc1c[nH]cn1)NC(=O)C1CC(=O)N(CCOCc2ccccc2)C(=O)N1 (mixture of isomers) | – | 0 | – | inactive | Activity (Mus musculus [10]): 0.4; Activity (Mus musculus [11]): 1.1
24 | CN1C(=O)N(Cc2ccccc2)C(=O)CC1C(=O)N[C@@H](Cc1c[nH]cn1)C(=O)N1CCC[C@H]1C(N)=O (mixture of isomers) | inactive | 0 | inactive | inactive | –
25 | C=CCN1C(=O)C[C@@H](C(=O)N[C@@H](Cc2c[nH]cn2)C(=O)N2CCC[C@H]2C(N)=O)NC1=O [listing 2 of 2 here] | – | – | – | – | Activity (Mus musculus [9]): 5.7; Activity (Mus musculus [10]): 4.4; Activity (Mus musculus [11]): 4.7
26 | NC(=O)[C@@H]1CCCN1C(=O)[C@H](Cc1c[nH]cn1)NC(=O)C1CC(=O)N(CCO)C(=O)N1 (mixture of isomers) | inactive | 0 | inactive | inactive | –
27 | NC(=O)[C@@H]1CCCN1C(=O)[C@H](Cc1c[nH]cn1)NC(=O)[C@@H]1CC(=O)N(Cc2ccccc2)C(=O)N1 [listing 2 of 2 here] | – | 3 | – | – | –
28 | CN1C(=O)C[C@@H](C(=O)N[C@@H](Cc2c[nH]cn2)C(=O)N2CCC[C@H]2C(N)=O)N(C)C1=O [listing 1 of 2 here] | – | – | – | – | Activity (Mus musculus [9]): 0.4; Activity (Mus musculus [10]): 1.2; Activity (Mus musculus [11]): 0.5
29 | CCCCCN1C(=O)C[C@@H](C(=O)N[C@H](Cc2c[nH]cn2)C(=O)N2CCC[C@@H]2C(N)=O)NC1=O | inactive | – | – | inactive | –
30 | COC(=O)[C@@H](Cc1c[nH]cn1)NC(=O)[C@@H]1CC(=O)N(C)C(=O)N1 | inactive | 0 | inactive | inactive | –
31 | CCCCCN1C(=O)C[C@@H](C(=O)N[C@@H](Cc2c[nH]cn2)C(=O)N2CCC[C@H]2C(N)=O)NC1=O [listing 1 of 2 here] | – | – | – | – | Activity (Mus musculus [10]): 0.4
32 | CC(C)N1C(=O)C[C@@H](C(=O)N[C@@H](Cc2c[nH]cn2)C(=O)N2CCC[C@H]2C(N)=O)NC1=O [listing 2 of 2 here] | – | – | – | – | Activity (Mus musculus [9]): 5; Activity (Mus musculus [10]): 1.9; Activity (Mus musculus [11]): 11.5
33 | NC(=O)[C@@H]1CCCN1C(=O)[C@H](Cc1c[nH]cn1)NC(=O)C1=NC(=O)NC(=O)C1 | – | 0 | – | – | Activity (Mus musculus [9]): 3.1; Activity (Mus musculus [10]): 1.3; Activity (Mus musculus [11]): 5.5
34 | CCCCCN1C(=O)C[C@@H](C(=O)N[C@@H](Cc2c[nH]cn2)C(=O)N2CCC[C@H]2C(N)=O)NC1=O [listing 2 of 2 here] | – | 2 | – | – | –
35 | CN1C(=O)NC(=O)C[C@H]1C(=O)N[C@@H](Cc1c[nH]cn1)C(=O)N1CCC[C@H]1C(N)=O | – | 0 | – | – | –
36 | CN1C(=O)C[C@@H](C(=O)N[C@@H](Cc2c[nH]cn2)C(=O)N2CCC[C@H]2C(N)=O)N(C)C1=O [listing 2 of 2 here] | – | 0 | – | – | –
37 | CCCN1C(=O)C[C@@H](C(=O)N[C@@H](Cc2c[nH]cn2)C(=O)N2CCC[C@H]2C(N)=O)NC1=O [listing 2 of 2 here] | – | 0 | – | – | –
